Source: ChEMBL document CHEMBL3120133, “Discovery of a potent boronic acid derived inhibitor of the HCV RNA-dependent RNA polymerase” (J Med Chem, 2014)
The source made the active and inactive calls. The rule behind the calls is not given here.

Legend:
[1] = test system: Hepatitis C virus; test: Antiviral activity against wild type Hepatitis C virus genotype 1b harboring C316N mutant infected in human HuH7 cells assessed as inhibition of viral replication after 48 hrs by luciferase reporter gene assay; type: functional, organism-based, Hepacivirus hominis; conditions: Huh-7, 48 h
[2] = test system: Hepatitis C virus; test: Antiviral activity against wild type Hepatitis C virus genotype 1a infected in human HuH7 cells assessed as inhibition of viral replication after 48 hrs by luciferase reporter gene assay; type: functional, organism-based, Hepacivirus hominis; conditions: subtype 1a, Huh-7, 48 h
Outline: (§1)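 Replicon-based readout (stable and transient replicon formats) in place of virus infection, with compound present for 2 days before EC50 determination.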

[3] = Inhibition of C-terminal 6xHis-tagged Hepatitis C virus genotype 1b BK NS5B Cdelta21 RNA dependent RNA polymerase L47Q/F101Y/[…] mutant after 30 mins in presence of [alpha-33P]; parameters: species or system Hepatitis C virus (isolate BK)
[4] = test system: Hepatitis C virus; test: Antiviral activity against wild type Hepatitis C virus genotype 1b infected in human HuH7 cells assessed as inhibition of viral replication after 48 hrs by luciferase reporter gene assay; type: functional, organism-based, Hepacivirus hominis; conditions: Huh-7, 48 h; outline: as §1
[5] = test system: Hepatitis C virus; test: Antiviral activity against wild type Hepatitis C virus genotype 1a harboring C316Y mutant infected in human HuH7 cells assessed as inhibition of viral replication after 48 hrs by luciferase reporter gene assay; type: functional, organism-based, Hepacivirus hominis; conditions: subtype 1a, Huh-7, 48 h
[6] = Bioavailability in Sprague-Dawley rat at 1 mg/kg, iv and 5 mg/kg, po; type: ADME, organism-based; conditions: in vivo
[7] = Clearance in Sprague-Dawley rat at 1 mg/kg, iv and 5 mg/kg, po; type: ADME, organism-based; conditions: in vivo
[8] = test system: Huh-7; test: Cytotoxicity in human HuH7 cells assessed as cell viability after 72 hrs by CellTitre-glo luminescence assay; type: cell-based; conditions: huh-7, 72 h
[9] = Stability of the compound; type: physicochemical
[10] = test system: Hepatitis C virus; test: Antiviral activity against wild type Hepatitis C virus genotype 1b harboring C316Y mutant infected in human HuH7 cells assessed as inhibition of viral replication after 72 hrs by Bright-glo luciferase reporter gene assay; type: functional, organism-based, Hepacivirus hominis; conditions: Huh-7, 72 h
[11] = test system: Hepatitis C virus; test: Antiviral activity against wild type Hepatitis C virus genotype 1b harboring C316F mutant infected in human HuH7 cells assessed as inhibition of viral replication after 72 hrs by Bright-glo luciferase reporter gene assay; type: functional, organism-based, Hepacivirus hominis; conditions: Huh-7, 72 h
[12] = test system: Hepatitis C virus; test: Antiviral activity against wild type Hepatitis C virus genotype 1b harboring S365T mutant infected in human HuH7 cells assessed as inhibition of viral replication after 72 hrs by Bright-glo luciferase reporter gene assay; type: functional, organism-based, Hepacivirus hominis; conditions: Huh-7, 72 h
[13] = test system: RNA-directed RNA polymerase (Hepacivirus hominis), O39930 [C316N]; test: Binding affinity to Hepatitis C virus genotype 1b NS5B Cdelta21 RNA dependent RNA polymerase 316N mutant assessed as dissociation half life at 10 uM by LC-MS/MS analysis; conditions: Hepatitis C virus subtype 1b
Outline: (§2)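 NS5B∆21 GT1b 316N (10 uM) saturated with 12uM inhibitor to pre-form the complex, then diluted 20-fold into 10 uM of the competing Palm II inhibitor to block rebinding. Bound compound was separated from free by rapid size-exclusion filtration over time, and both inhibitors were quantified by LC-MS. Off-rates were fitted to a single or two-phase exponential to give t1/2.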

[14] = molecular target: RNA-directed RNA polymerase (Hepacivirus hominis, UniProt O39930, C316N); test: Inhibition of Hepatitis C virus genotype 1b NS5B Cdelta21 RNA dependent RNA polymerase 316N mutant using biotinylated polyC:oligoG/[alpha-P33]-GTP as template/substrate preincubated for 15 mins followed by template/substrate addition by scintillation proximity assay; parameters: species or system Hepatitis C virus subtype 1b
Outline: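 Isolated NS5B at 30 nM was preincubated with inhibitor for 15 min before reaction start. The IC50 was determined from the polymerase assay.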

[15] = test system: Hepatitis C virus (isolate BK); test: Inhibition of C-terminal 6xHis-tagged Hepatitis C virus genotype 1b BK NS5B Cdelta21 RNA dependent RNA polymerase L47Q/F101Y/[…] mutant expressed in Escherichia coli BL21(DE3) using radiolabelled CTP/5'-A(8)CG-3' as substrate/template assessed as inhibition of pCpG dimer formation at 0.016 to 10 uM
[16] = test system: RNA-directed RNA polymerase (Hepacivirus hominis), O39930 [C316N]; test: Binding affinity to Hepatitis C virus genotype 1b NS5B Cdelta21 RNA dependent RNA polymerase 316N mutant assessed as dissociation half life at 0.6 uM by LC-MS/MS analysis; conditions: Hepatitis C virus subtype 1b; outline: as §2

Sequence of RNA-directed RNA polymerase (O39930 entry or part of it C316N): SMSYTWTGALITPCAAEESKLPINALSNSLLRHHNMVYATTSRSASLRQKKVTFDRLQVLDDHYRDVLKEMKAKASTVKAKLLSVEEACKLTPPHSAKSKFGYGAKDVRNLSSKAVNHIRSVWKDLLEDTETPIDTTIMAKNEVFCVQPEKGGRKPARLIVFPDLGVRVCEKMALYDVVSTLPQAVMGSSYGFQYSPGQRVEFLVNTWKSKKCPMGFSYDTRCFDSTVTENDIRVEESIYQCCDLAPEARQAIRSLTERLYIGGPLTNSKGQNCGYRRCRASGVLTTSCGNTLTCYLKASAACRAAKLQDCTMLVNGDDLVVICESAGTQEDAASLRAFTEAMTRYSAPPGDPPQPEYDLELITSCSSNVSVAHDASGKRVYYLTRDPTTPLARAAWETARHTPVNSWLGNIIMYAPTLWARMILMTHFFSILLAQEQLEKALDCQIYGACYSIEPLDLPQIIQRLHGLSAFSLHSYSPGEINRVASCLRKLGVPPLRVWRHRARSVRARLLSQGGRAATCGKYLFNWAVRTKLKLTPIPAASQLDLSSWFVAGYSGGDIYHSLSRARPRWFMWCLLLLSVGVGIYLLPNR
Sequence of RNA-directed RNA polymerase (Hepacivirus hominis), O39930 [C316N] (O39930 entry or part of it C316N): as above

Row | SMILES | EC50 [1] [nM] | EC50 [2] [nM] | IC50 [3] [nM] | EC50 [4] [nM] | EC50 [5] [nM] | bioavailability [6] [%] | clearance [7] [mL/min/kg] | Activity [8] | Stability [9] | EC50 [10] [nM] | EC50 [11] [nM] | EC50 [12] [nM] | T1/2 [13] [h] | IC50 [14] [nM] | inhibition [15] | T1/2 [16] [h]
1 | CNC(=O)c1c(-c2ccc(F)cc2)oc2cc(N(Cc3ccc4c(c3)COB4O)S(C)(=O)=O)c(C3CC3)cc12 | 16 | 9.5 | 40 | 2.7 | – | – | – | – | – | – | – | – | – | – | – | –
2 | CNC(=O)c1c(-c2ccc(F)cc2)oc2cc(N(Cc3ccc(B(O)O)cc3)S(C)(=O)=O)c(C3CC3)cc12 | 13 | 2.7 | 32 | 2.6 | 120 | < 3 | 36 | – | – | – | – | – | – | – | – | –
3 | CNC(=O)c1c(-c2ccc(F)cc2)oc2cc(N(Cc3ccccc3)S(C)(=O)=O)c(C3CC3)cc12 | 440 | 58 | 50 | 18 | – | – | – | – | – | – | – | – | – | – | – | –
4 | CNC(=O)c1c(-c2ccc(F)cc2)oc2cc(N(Cc3cccc4c3COB4O)S(C)(=O)=O)c(C3CC3)cc12 | 110 | 17 | 32 | 4.9 | – | – | – | – | – | – | – | – | – | – | – | –
5 | CNC(=O)c1c(-c2ccc(F)cc2)oc2cc(N(CC3CCB(O)O3)S(C)(=O)=O)c(C3CC3)cc12 (racemic) | 52 | 8.8 | 100 | 6.5 | – | – | – | Non-toxic | Stable | – | – | – | – | – | – | –
6 | CNC(=O)c1c(-c2ccc(F)cc2)oc2cc(N(CC3CCOB(O)C3)S(C)(=O)=O)c(C3CC3)cc12 (racemic) | 38 | 9.1 | 80 | 3.7 | – | – | – | Non-toxic | Stable | – | – | – | – | – | – | –
7 | CNC(=O)c1c(-c2ccc(F)cc2)oc2cc(N(Cc3ccc(P(=O)(O)O)cc3)S(C)(=O)=O)c(C3CC3)cc12 | > 5000 | 2200 | 20 | 760 | – | – | – | – | – | – | – | – | – | – | – | –
8 | CNC(=O)c1c(-c2ccc(F)cc2)oc2cc(N(C[C@H]3COB(O)C3)S(C)(=O)=O)c(C3CC3)cc12 | 11 | 5.3 | 50 | 2.9 | – | – | 32 | Non-toxic | Stable | – | – | – | – | – | – | –
9 | CNC(=O)c1c(-c2ccc(F)cc2)oc2cc(N(CC3=CB(O)OC3)S(C)(=O)=O)c(C3CC3)cc12 | 13 | 9.6 | 50 | 1.9 | – | – | – | Non-toxic | Stable | – | – | – | – | – | – | –
10 | CNC(=O)c1c(-c2ccc(F)cc2)oc2cc(N(Cc3ccc(B(O)O)c(C)c3)S(C)(=O)=O)c(C3CC3)cc12 | 5.4 | 4.8 | 80 | 2.2 | – | – | – | – | – | – | – | – | – | – | – | –
11 | CNC(=O)c1c(-c2ccc(F)cc2)oc2cc(N(Cc3ccc(S(=O)(=O)O)cc3)S(C)(=O)=O)c(C3CC3)cc12 | > 5000 | > 5000 | 16 | 1800 | – | – | – | – | – | – | – | – | – | – | – | –
12 | CNC(=O)c1c(-c2ccc(F)cc2)oc2cc(N(Cc3cc(F)c4c(c3)COB4O)S(C)(=O)=O)c(C3CC3)cc12 | 12 | 5.8 | 32 | 3.2 | 190 | – | – | – | – | 16 | 110 | 84 | – | – | – | –
13 | CNC(=O)c1c(-c2ccc(F)cc2)oc2cc(N(CCOCB(O)O)S(C)(=O)=O)c(C3CC3)cc12 | 3.9 | 6.7 | 40 | 3.2 | – | – | 25 | – | – | – | – | – | – | – | – | –
14 | CCOP(=O)(OCC)c1ccc(CN(c2cc3oc(-c4ccc(F)cc4)c(C(=O)NC)c3cc2C2CC2)S(C)(=O)=O)cc1 | 480 | 36 | 100 | 20 | – | – | – | – | – | – | – | – | – | – | – | –
15 | CNC(=O)c1c(-c2ccc(F)cc2)oc2cc(N(CCO)S(C)(=O)=O)c(C3CC3)cc12 [NESBUVIR] | 100 | 27 | 40 | 18 | 1900 | – | – | – | – | 420 | 2500 | 1300 | 1.7 | 160 | – | –
16 | CNC(=O)c1c(-c2ccc(F)cc2)oc2cc(N(C[C@@H]3COB(O)C3)S(C)(=O)=O)c(C3CC3)cc12 | 13 | 7.6 | 63 | 4.6 | 830 | – | 6.6 | – | – | 11 | 37 | 6.5 | – | – | – | –
17 | CNC(=O)c1c(-c2ccc(F)cc2)oc2cc(N(Cc3cccc(B(O)O)c3)S(C)(=O)=O)c(C3CC3)cc12 | 120 | 8.8 | 30 | 6.9 | – | – | – | – | – | – | – | – | – | – | – | –
18 | CNC(=O)c1c(-c2ccc(F)cc2)oc2cc(N(CC3CCB(O)OC3)S(C)(=O)=O)c(C3CC3)cc12 (racemic) | 56 | 9.7 | 63 | 6.4 | – | – | – | Non-toxic | Stable | – | – | – | – | – | – | –
19 | CNC(=O)c1c(-c2ccc(F)cc2)oc2cc(N(Cc3ccc4c(c3)B(O)OC4)S(C)(=O)=O)c(C3CC3)cc12 | 64 | 7.4 | 32 | 4.9 | – | – | – | – | – | – | – | – | – | – | – | –
20 | CNC(=O)c1c(-c2ccc(F)cc2)oc2cc(N(CC3COB(O)C3)S(C)(=O)=O)c(C3CC3)cc12 (racemic) | 7.6 | 2.9 | 50 | 2.8 | – | – | – | Non-toxic | Stable | – | – | – | – | – | – | –
21 | CNC(=O)c1c(-c2ccc(F)cc2)oc2cc(N(CCC3OB(O)c4ccccc43)S(C)(=O)=O)c(C3CC3)cc12 (racemic) | 12 | 7.4 | 32 | 3.5 | 790 | – | – | – | – | – | – | – | – | – | – | –
22 | CNC(=O)c1c(-c2ccc(F)cc2)oc2cc(N(CCC3COB(O)C3)S(C)(=O)=O)c(C3CC3)cc12 (racemic) | 5.6 | 6.1 | 50 | 3.1 | – | – | – | Non-toxic | Stable | – | – | – | – | – | – | –
23 | CNC(=O)c1c(-c2ccc(F)cc2)oc2cc(N(Cc3ccc(C(=O)O)cc3)S(C)(=O)=O)c(C3CC3)cc12 | 3200 | 290 | 25 | 150 | – | – | – | – | – | – | – | – | – | – | – | –
24 | CNC(=O)c1c(-c2ccc(F)cc2)oc2cc(N(Cc3ccc(B(O)O)c(OC)c3)S(C)(=O)=O)c(C3CC3)cc12 | 50 | 12 | 100 | 3.6 | – | – | – | – | – | – | – | – | – | – | – | –
25 | CNC(=O)c1c(-c2ccc(F)cc2)oc2cc(N(Cc3ccc(B(O)O)c(F)c3)S(C)(=O)=O)c(C3CC3)cc12 | 1.9 | 3 | 50 | 1.7 | 3.2 | – | – | – | – | 1.4 | 3.8 | 4.2 | – | 130 | Active | 4.3
26 | CNC(=O)c1c(-c2ccc(F)cc2)oc2cc(N(Cc3ccc4c(c3)CCOB4O)S(C)(=O)=O)c(C3CC3)cc12 | 9 | 7 | 40 | 4.2 | 350 | – | – | – | – | – | – | – | – | – | – | –
